Format in all cases: functional
Test [1] has as its system Nakaseomyces glabratus. In words: Antifungal activity against Candida glabrata clinical isolate obtained from cervicovaginal candidiasis patient assessed as susceptible isolates by broth microdilution method. The gist of the method:
(§1)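 C. glabrata isolates were recovered from cervicovaginal swabs. Species was identified by in-house species-specific real-time PCR and confirmed on chromogenic Candida agar. Susceptibility was tested by CLSI M27-A2 broth microdilution, and isolates were classed as S, S-DD or R from the MIC. Voriconazole categories used proposed breakpoints.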

The subject of test [2] is Nakaseomyces glabratus. In words: Antifungal activity against Candida glabrata clinical isolate obtained from cervicovaginal candidiasis patient assessed as susceptible dose-dependent isolates by broth microdilution method. The gist of the method:
as §1

Test [3] relates to Nakaseomyces glabratus. In words: Antifungal activity against Candida glabrata clinical isolate overexpressing CDR1 gene obtained from cervicovaginal candidiasis patient assessed as resistant isolates by broth microdilution method. A digest of the protocol: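 Cervicovaginal swab isolates were classed by CLSI M27-A2 broth microdilution MIC. For expression, RNA came from mid-log cultures, column-purified and DNase-treated. Duplex qRT-PCR measured CDR1 (also PDH1, PDR1) against ACT1 as control, in triplicate independent amplifications from the same RNA. A ≥3-fold rise in CDR1 expression […].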

The test system of test [4] is Nakaseomyces glabratus. In words: Antifungal activity against Candida glabrata clinical isolate obtained from vulvovaginal candidiasis patient assessed as resistant isolates by broth microdilution method. A digest of the protocol: as §1
Background: Broth dilution looks for growth in wells or tubes with falling amounts of substance.

The subject of test [5] is Nakaseomyces glabratus. In words: Antifungal activity against Candida glabrata clinical isolate obtained from vulvovaginal candidiasis patient assessed as susceptible isolates by broth microdilution method. A digest of the protocol: as §1

Regarding `OC(Cn1cncn1)(Cn1cncn1)c1ccc(F)cc1F` [FLUCONAZOLE], the Activity stood at 30.9% in test [1]; 42.2% in test [2]; 26.9% in test [3]; 51.8% in test [4]; 15.2% in test [5].
Regarding `Clc1ccc(COC(Cn2ccnc2)c2ccc(Cl)cc2Cl)c(Cl)c1` (stereo not given) [MICONAZOLE], the Activity in test [1] came to 100%; in test [2], 0%.
Consider `C[C@@H](c1ncncc1F)[C@](O)(Cn1cncn1)c1ccc(F)cc1F` [VORICONAZOLE], for which the Activity in test [1] is listed as 62.3%; in test [2] it was 13.7%; in test [3], 24%.

The values are drawn from ChEMBL document CHEMBL1275490, “Antifungal resistance of Candida glabrata vaginal isolates and development of a quantitative reverse transcription-PCR-based azole susceptibility assay” (2008).
